Measurements as given in ChEMBL document CHEMBL1123492, “Carboxyl-modified amino acids and peptides as protease inhibitors” (J Med Chem, 1986).

Substrate: O=C(CNC(=O)OCc1ccccc1)Oc1ccc([N+](=O)[O-])cc1
Test: Michaelis constant against papain
Settings: Carica papaya
Outline: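 Papain activated 45 min at 25 °C in 50 mM phosphate pH 6.2 with 1 mM EDTA and 0.25 mM cysteine, made fresh daily. N-Cbz-Gly p-nitrophenyl ester hydrolysis at 25 °C read at 340 nm (Δε 6000 M⁻¹ cm⁻¹), corrected for nonenzymic hydrolysis. Compounds in acetonitrile or DMF, final <2.5% v/v. Reversible Ki by Lineweaver–Burk; irreversible Ki and k2 by Kitz–Wilson.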

B1: Papain (Carica papaya), P00784 (protein)
chain: MAMIPSISKLLFVAICLFVYMGLSFGDFSIVGYSQNDLTSTERLIQLFESWMLKHNKIYKNIDEKIYRFEIFKDNLKYIDETNKKNNSYWLGLNVFADMSNDEFKEKYTGSIAGNYTTTELSYEEVLNDGDVNIPEYVDWRQKGAVTPVKNQGSCGSCWAFSAVVTIEGIIKIRTGNLNEYSEQELLDCDRRSYGCNGGYPWSALQLVAQYGIHYRNTYPYEGVQRYCRSREKGPYAAKTDGVRQVQPYNEGALLYSIANQPVSVVLEAAGKDFQLYRGGIFVGPCGNKVDHAVAAVGYGPNYILIKNSWGTGWGENGYIRIKRGTGNSYGVCGLYTSSFYPVKN
With B1 the Km was 10.3 µM.
